Results from ChEMBL document CHEMBL1122328, “Hypolipidemic activity of phthalimide derivatives. 2. N-phenylphthalimide and derivatives” (1983).

How the values were obtained:
Mus musculus [1] = test: Effect on cholesterol from CF1 male mice after 16 days at a dose of 40 (mg/kg/day); assay type: functional
How it was run: (§1)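 CF1 male mice dosed ip for 16 days at 10–60 (mg/kg)/day; liver taken and 10% homogenate made in 0.25 M sucrose + 0.001 M EDTA; aliquot extracted by Folch and Bligh–Dyer methods, mg lipid weighed, cholesterol measured by Liebermann–Burchard method; n = 6; % of 1% CMC control.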

Mus musculus [2] = test: Effect on cholesterol from CF1 male mice after 16 days at a dose of 60 (mg/kg/day); assay type: functional; how it was run: as §1
Mus musculus [3] = test: In vitro effect on CF1 male mouse on acyltransferase after 16 days at a dose of 20 (mg/kg)/day; assay type: functional
How it was run: (§2)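 In vivo enzyme study. CF₁ male mice were dosed ip for 16 days in 1% CMC, and liver was homogenised to 10% in 0.25 M sucrose with 0.001 M EDTA. Enzymes assayed: acetyl-CoA synthetase as hydroxamate at 540 nm after 30 min at 37 °C; HMG CoA reductase with [1-¹⁴C]acetate in 9000g supernatant for 60 min at 37 °C; fatty acid synthetase with [2-¹⁴C]malonyl-CoA; acyltransferase with [³H]glycerol 3-phosphate and microsomes for 10 min; phosphatidate phosphohydrolase as released phosphate at 820 nm after 30 min. N = 6; reported as % control.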

Mus musculus [4] = test: In vitro effect on CF1 male mouse on phosphatidate phosphohydrolase after 16 days at a dose of 10 (mg/kg)/day; assay type: functional; how it was run: as §2
Mus musculus [5] = test: In vitro effect on CF1 male mouse on phosphatidate phosphohydrolase after 16 days at a dose of 20 (mg/kg)/day; assay type: functional; how it was run: as §2
Mus musculus [6] = test: Effect on neutral lipids from CF1 male mice after 16 days at a dose of 40 (mg/kg/day); assay type: functional
How it was run: (§3)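 Dosing was ip in CF₁ male mice (~25 g) for 16 days, with compound suspended in 1% carboxymethylcellulose. Liver was then taken and homogenised to 10% in 0.25 M sucrose with 0.001 M EDTA. Lipid was extracted from a 2 mL aliquot by the Folch and Bligh–Dyer methods and total mg of lipid was weighed. Cholesterol (Liebermann–Burchard), triglycerides (kit), neutral lipids and phospholipids were then measured; N = 6; reported as % of vehicle control.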

Mus musculus [7] = test: Effect on triglycerides from CF1 male mice after 16 days at a dose of 10 (mg/kg/day); assay type: functional; how it was run: as §3
Mus musculus [8] = test: Effect on triglycerides from CF1 male mice after 16 days at a dose of 60 (mg/kg/day); assay type: functional; how it was run: as §3
Mus musculus [9] = test: Effect on Serum cholesterol levels on CF1 male mice at a dose of 20 (mg/kg)/day after 9 days; assay type: functional
How it was run: (§4)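 CF1 male mice (~25 g), drug suspended in 1% carboxymethylcellulose in water, given ip daily for 16 days; n = 6; vehicle control. Tail-vein blood on days 9 and 16, serum cholesterol by modified Liebermann–Burchard reaction; day-14 serum triglyceride by commercial kit; expressed as % control.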

Mus musculus [10] = test: Effect on Serum cholesterol levels on CF1 male mice at a dose of 25 (mg/kg)/day after 16 days; assay type: functional; how it was run: as §4
Mus musculus [11] = test: Effect on Serum cholesterol levels on CF1 male mice at a dose of 25 (mg/kg)/day after 9 days; assay type: functional; how it was run: as §4
Mus musculus [12] = test: Effect on Serum cholesterol levels on CF1 male mice at a dose of 50 (mg/kg)/day after 9 days; assay type: functional; how it was run: as §4
Mus musculus [13] = test: Effect on Serum triglceride levels on CF1 male mice at a dose of 20 (mg/kg)/day after 14 days; assay type: functional; how it was run: as §4
Mus musculus [14] = test: Effect on Serum triglceride levels on CF1 male mice at a dose of 25 (mg/kg)/day after 14 days; assay type: functional; how it was run: as §4
Mus musculus [15] = test: Effect on Serum triglceride levels on Hyperlipidemic induced mice After 14 days dosing.; assay type: functional
How it was run: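 Mice fed atherogenic diet for 2 weeks to raise serum lipids, then given drug at 20 (mg/kg)/day ip for a further 2 weeks; serum cholesterol and triglyceride measured after the diet and after 14 days dosing; n = 6; compared with 1% CMC and diet-only controls; % control.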

Mus musculus [16] = test: Effect on Serum triglyceride levels on CF1 male mice at a dose of 20 (mg/kg)/day after 14 days; assay type: functional; how it was run: as §4
Mus musculus [17] = test: Effect on cholesterol from CF1 male mice after 16 days at a dose of 10 (mg/kg/day); assay type: functional; how it was run: as §1
Mus musculus [18] = test: In vitro effect on CF1 male mouse onAc-CoA carboxylase after 16 days at a dose of 40 (mg/kg)/day; assay type: functional; conditions: in the assay text read “In vivo” for “In vitro”
How it was run: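 Mice (CF1 males) given agent ip daily for 16 days in 1% carboxymethylcellulose; liver 10% homogenate in 0.25 M sucrose + 0.001 M EDTA. Acetyl-CoA carboxylase first polymerized 30 min at 37 °C, then incubated 30 min at 37 °C with sodium [14C]bicarbonate (41.0 mCi/mmol); incorporated label counted. Activity as % of vehicle control; N = 6.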

Mus musculus [19] = test: In vitro effect on CF1 male mouse on Ac-CoA synthetase after 16 days at a dose of 20 (mg/kg)/day; assay type: functional; how it was run: as §2
Mus musculus [20] = test: In vitro effect on CF1 male mouse on Fatty acid synthetase after 16 days at a dose of 10 (mg/kg)/day; assay type: functional; how it was run: as §2
Mus musculus [21] = test: In vitro effect on CF1 male mouse on Fatty acid synthetase after 16 days at a dose of 20 (mg/kg)/day; assay type: functional; how it was run: as §2
Mus musculus [22] = test: In vitro effect on CF1 male mouse on HMGCoA reductase after 16 days at a dose of 10 (mg/kg)/day; assay type: functional; how it was run: as §2
Mus musculus [23] = test: In vitro effect on CF1 male mouse on HMGCoA reductase after 16 days at a dose of 60 (mg/kg)/day; assay type: functional; how it was run: as §2
Rattus norvegicus [24] = test: Effect on low density neutral lipids Holtzman rats after 14 days administration; assay type: functional
How it was run: (§5)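 Holtzman male rats (~400 g) given drug at 20 (mg/kg)/day for 14 days; on day 14 blood taken from the abdominal aorta and serum separated by centrifugation at 3500 rpm; lipid and protein content of the lipoprotein fractions measured.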

Rattus norvegicus [25] = test: Effect on very low density cholesterol Holtzman rats after 14 days administration; assay type: functional
How it was run: (§6)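 Holtzman male rats (~400 g) received drug at 20 (mg/kg)/day for 14 days. On day 14, blood was collected from the abdominal aorta and serum was separated by centrifugation at 3500 rpm. Lipid content of the lipoprotein fractions was then determined.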

Rattus norvegicus [26] = test: Effect on very low density neutral lipids Holtzman rats after 14 days administration; assay type: functional; how it was run: as §6
Rattus norvegicus [27] = test: Effect on Chylomicrons of Protein Holtzman rats after 14 days administration; assay type: functional; how it was run: as §5
Rattus norvegicus [28] = test: Effect on Serum cholesterol levels on Holtzman rats at a dose of 30 (mg/kg)/day after 9 days; assay type: functional
How it was run: (§7)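 Holtzman male rats (~200 g) dosed orally by intubation needle daily for 16 days, drug suspended in 1% carboxymethylcellulose; n = 6; vehicle control. Tail-vein serum cholesterol on days 9 and 16 by modified Liebermann–Burchard reaction; day-14 serum triglyceride by commercial kit; % control.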

Rattus norvegicus [29] = test: Effect on Serum triglceride levels on Holtzman rats at a dose of 30 (mg/kg)/day after 14 days; assay type: functional; how it was run: as §7
Rattus norvegicus [30] = test: Effect on high density Protein Holtzman rats after 14 days administration; assay type: functional; how it was run: as §5
Mus musculus [31] = test: Effect on Serum cholesterol levels on CF1 male mice at a dose of 100 (mg/kg)/day after 16 days; assay type: functional; how it was run: as §4
Mus musculus [32] = test: In vivo effect on CF1 male mouse on Lipid content after 16 days at a dose of 20 (mg/kg)/day

## CC(=O)c1ccccc1N1C(=O)c2ccccc2C1=O
Mus musculus [1]
  Control: 71%
Mus musculus [2]
  Control: 82%
Mus musculus [3]
  Control: 41%
Mus musculus [4]
  Control: 85%
Mus musculus [5]
  Control: 68%
Mus musculus [6]
  Control: 62%
Mus musculus [7]
  Control: 46%
Mus musculus [8]
  Control: 100%
Mus musculus [9]
  Control: 89%
Mus musculus [10]
  Control: 38%
Mus musculus [11]
  Control: 74%
Mus musculus [12]
  Control: 68%
Mus musculus [13]
  Control: 56%
Mus musculus [14]
  Control: 61%
Mus musculus [15]
  Control: 86%
Mus musculus [16]
  Control: 56%
Mus musculus [17]
  Control: 73%
Mus musculus [18]
  Control: 48%
Mus musculus [19]
  Control: 46%
Mus musculus [20]
  Control: 106%
Mus musculus [21]
  Control: 97%
Mus musculus [22]
  Control: 98%
Mus musculus [23]
  Control: 94%
Rattus norvegicus [24]
  Control: 49%
Rattus norvegicus [25]
  Control: 85%
Rattus norvegicus [26]
  Control: 81%
Rattus norvegicus [27]
  Control: 91%
Rattus norvegicus [28]
  Control: 76%
Rattus norvegicus [29]
  Control: 75%
Rattus norvegicus [30]
  Control: 80%
Mus musculus [31]
  Control: 26%
Mus musculus [32]
  Control: 85%
